Assay [1] relates to Mycobacterium tuberculosis. As to the kind of experiment: Bactericidal activity against Mycobacterium tuberculosis. It counts as functional.
Assay [2] relates to Staphylococcus aureus. The assay can be described thus: Bactericidal activity against Staphylococcus aureus. Format: functional.
The test system of assay [3] is Staphylococcus aureus. The assay can be described thus: Inhibition of Staphylococcus aureus MenA using [3H]farnesyl and DHNA as substrate at 100 uM after 2 hrs. A digest of the protocol:
(§1)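 Membrane fraction from mid-log cultures in 7H9/OADC, washed in saline, sonicated in MOPS pH 8/sucrose/MgCl2/2-mercaptoethanol buffer, spun 15,000 g then 200,000 g; the fraction was the enzyme source. DHNA (500 μM stock), MgCl2, 0.1% CHAPS, Tris pH 8, farnesyl diphosphate (200 μM stock) and inhibitor, 2 h at 37 °C. Quenched with 0.1 M AcOH/MeOH, extracted with hexanes, DMMK measured.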

The test system of assay [4] is Mycobacterium tuberculosis. The assay can be described thus: Inhibition of Mycobacterium tuberculosis MenA using [3H]farnesyl and DHNA as substrate at 100 uM after 2 hrs. The essentials: as §1
Assay [5] can be described thus: Inhibition of Mycobacterium tuberculosis MenA using [3H]farnesyl and DHNA as substrate after 2 hrs. A digest of the protocol:
as §1

Assay [6] concerns Staphylococcus aureus. As to the kind of experiment: Antibacterial activity against Staphylococcus aureus Seattle 1945 ATCC 25923 by agar plate diffusion method. Format: functional.
Assay [7] deals with Mycobacterium tuberculosis. As to the kind of experiment: Antibacterial activity against Mycobacterium tuberculosis H37Rv ATCC 27294 by microplate alamar blue assay. It counts as functional. The essentials:
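Colorimetric microplate assay run under aerobic conditions; growth scored by the colour change of resazurin. Compounds showing at least 90% inhibition in a preliminary screen were retested at lower concentrations to give the MIC.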
On the technique in general: The colour change of resazurin is a common sign of viable cells or microbes.

For assay [8], the system named is Mycobacterium tuberculosis. As to the kind of experiment: Antibacterial activity against non-replicating Mycobacterium tuberculosis H37Rv ATCC 27294 by low oxygen recovery assay. Format: functional.
The subject of assay [9] is Escherichia coli. The assay can be described thus: Growth inhibition of Escherichia coli Seattle ATCC 25922 at 5 to 10 ug/ml by microplate alamar blue assay. Format: functional, organism-based.
Assay [10] has as its system Escherichia coli. The assay can be described thus: Growth inhibition of Escherichia coli Seattle ATCC 25922 at 5 to 10 ug/ml by microplate alamar blue assay in presence of 50 uM VK2. It counts as functional, organism-based. A digest of the protocol: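 E. coli grown with inhibitor under anaerobic conditions; rescue tested by supplementing with menaquinone (VK2, 50 μM).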

Molecules are shown by their SMILES. ≈ marks a conversion by molar mass, not a printed value. Calls of active or inactive are those of the source. The rule behind the calls is not given here. Bounds are passed on as bounds.

As to `CC(C)=CC(O)C/C(C)=C/CC/C(C)=C/Cc1c(C)n(O)c2ccccc2c1=O` (configuration not stated) [AURACHIN RE], the figures for the MIC (in assay [1]; with Staphylococcus aureus [2]) were 25 µg/mL (≈ 63.2 µM) and 3.1 µg/mL (≈ 7.84 µM), respectively.
Turning to `C=CCN(C)CCCCCCCCOc1ccc(C(=O)c2ccc(Cl)cc2)c(Cl)c1`, the MIC (usually the lowest concentration that inhibits growth of the organism) in assay [1] came to 0.5 µg/mL (≈ 1.11 µM); in the assay on Staphylococcus aureus [2], 15.5 µg/mL (≈ 34.6 µM).
As for `CCCCCCCC(O)c1cccc(CN2CCC(COc3ccc(C(=O)c4ccc(Cl)cc4)c(Cl)c3)CC2)c1` (racemic), the minimal inhibitory concentration (MIC) in assay [1] is 8 µg/mL (≈ 13.7 µM); against Staphylococcus aureus [2], over 50 µg/mL; in the assay on Staphylococcus aureus [6] it was over 60 µg/mL; in assay [7] it was 12.5 µg/mL (≈ 21.5 µM); in assay [8] it was 1.88 µg/mL (≈ 3.23 µM). In addition, the inhibition entry with Staphylococcus aureus [3] is “inactive”. The inhibition result in assay [4] is “Active”. The IC50 – broadly, the concentration that inhibits the measured activity by half – in assay [5] was 20 µM. Moreover, the “growth inhibition (GI)” value with Escherichia coli [9] is “Active”. In the assay with Escherichia coli [10], the “growth inhibition (GI)” value is “inactive”.
For `CCCCC(O)CN1CCC(COc2ccc(C(=O)c3ccc(Cl)cc3)c(Cl)c2)CC1` (racemic), the MIC in assay [1] is 0.5 µg/mL (≈ 1.08 µM); with Staphylococcus aureus [2], over 50 µg/mL; in the assay with Staphylococcus aureus [6], over 60 µg/mL; in [7] it was 6.25 µg/mL (≈ 13.5 µM); in [8], 2.82 µg/mL (≈ 6.07 µM). Moreover, the inhibition entry in the assay with Staphylococcus aureus [3] was “inactive”. Besides, the inhibition entry in assay [4] is “Active”. This compound also had an IC50 in assay [5] of 15 µM. In addition, in the assay on Escherichia coli [9], the “growth inhibition (GI)” value was “Active”. In addition, the “growth inhibition (GI)” value in the assay with Escherichia coli [10] was “inactive”.
`CCCCC(O)CN1CCC(COc2cccc(C(=O)c3ccc(Cl)cc3)c2)CC1` (racemic): the MIC in assay [1] is 8 µg/mL (≈ 18.6 µM); in the assay with Staphylococcus aureus [2], over 50 µg/mL; against Staphylococcus aureus [6] it was over 60 µg/mL; in assay [7] it was 12.5 µg/mL (≈ 29.1 µM); in [8] it was 5.2 µg/mL (≈ 12.1 µM). Further, in the assay on Staphylococcus aureus [3], the inhibition result is “inactive”. Also, the inhibition result in assay [4] was “Active”. In addition, the IC50 in assay [5] amounted to 15 µM. The “growth inhibition (GI)” value in the assay on Escherichia coli [9] is “Active”. The “growth inhibition (GI)” value in the assay with Escherichia coli [10] is “inactive”.
As to `O=C(c1ccc(Cl)cc1)c1ccc(OC/C=C/COCCCNCCc2ccc(F)cc2)cc1Cl`, the MIC in [1] came out at 8 µg/mL (≈ 15.5 µM); with Staphylococcus aureus [2], 0.5 µg/mL (≈ 0.968 µM).
Regarding `CCCCCCCC(O)c1cccc(CN2CCC(COc3cccc(C(=O)c4ccc(Cl)cc4)c3)CC2)c1` (racemic), the MIC is 8 µg/mL (≈ 14.6 µM) in [1]; over 50 µg/mL in the assay with Staphylococcus aureus [2]; over 60 µg/mL in the assay on Staphylococcus aureus [6]; 12.5 µg/mL (≈ 22.8 µM) in assay [7]; 1.88 µg/mL (≈ 3.43 µM) in assay [8]. For the same compound, the inhibition entry in the assay on Staphylococcus aureus [3] is “inactive”. Besides, in assay [4], the inhibition result was “Active”. The same compound came in with an IC50 in [5] of 15 µM. The “growth inhibition (GI)” value in the assay on Escherichia coli [9] was “Active”. In addition, the “growth inhibition (GI)” value in the assay on Escherichia coli [10] was “inactive”.
Regarding `COc1ccc(CCNCCCOCCCCOc2ccc(C(=O)c3ccc(Cl)cc3)c(Cl)c2)cc1`, the MIC is 15.5 µg/mL (≈ 29.2 µM) in assay [1] and 0.5 µg/mL (≈ 0.943 µM) against Staphylococcus aureus [2].
The corresponding values for `O=C(c1ccc(Cl)cc1)c1ccc(OCc2cccc(CN3CCC(N4CCCCC4)CC3)c2)cc1Cl` are 8 µg/mL (≈ 14.9 µM) and 15.5 µg/mL (≈ 28.8 µM).
For the compound `CCCCCC[C@H](O)CN1CCC(COc2cccc(C(=O)c3ccc(Cl)cc3)c2)CC1`, the inhibition entry in the assay on Staphylococcus aureus [3] was “inactive”. Further, the inhibition result in assay [4] was “Active”. In addition, in assay [5], the IC50 came to 16 µM. For the same compound, the results for the MIC (with Staphylococcus aureus [6]; in assay [7]; in assay [8]) were over 60 µg/mL, 12.5 µg/mL (≈ 27.3 µM) and 4.91 µg/mL (≈ 10.7 µM), respectively. Besides, the “growth inhibition (GI)” value in the assay with Escherichia coli [9] was “Active”. The “growth inhibition (GI)” value in the assay with Escherichia coli [10] is “inactive”.
Regarding `COc1ccc(CCN[C@@H](CO)c2cccc(COc3cccc(C(=O)c4ccc(Cl)cc4)c3)c2)cc1`, the inhibition entry in the assay on Staphylococcus aureus [3] is “inactive”. For the same compound, the inhibition result in assay [4] is “Active”. The IC50 in [5] is 14 µM. The MIC in the assay on Staphylococcus aureus [6] is over 60 µg/mL; in assay [7] it was 12.5 µg/mL (≈ 24.2 µM); in assay [8] it was 3 µg/mL (≈ 5.81 µM). Further, in the assay on Escherichia coli [9], the “growth inhibition (GI)” value is “Active”. In addition, the “growth inhibition (GI)” value with Escherichia coli [10] is “inactive”.
With `CCCCCCC[C@H](OC(N)=O)c1cccc(CN2CCC(COc3cccc(C(=O)c4ccc(Cl)cc4)c3)CC2)c1`, in the assay on Staphylococcus aureus [3], the inhibition result was “inactive”. In addition, the inhibition result in assay [4] was “Active”. This compound displayed an IC50 in assay [5] of 20 µM. Further, the MIC against Staphylococcus aureus [6] was over 60 µg/mL; in [7], 12.5 µg/mL (≈ 21.1 µM); in assay [8], 4.93 µg/mL (≈ 8.34 µM). Further, the “growth inhibition (GI)” value in the assay with Escherichia coli [9] is “Active”. The “growth inhibition (GI)” value in the assay on Escherichia coli [10] was “inactive”.
Take `CCCCC(CN1CCC(COc2ccc(C(=O)c3ccc(Cl)cc3)c(Cl)c2)CC1)OC(N)=O` (racemic): in the assay with Staphylococcus aureus [3], the inhibition entry was “inactive”. Also, the inhibition result in assay [4] was “Active”. In assay [5], the IC50 turned out to be 7.5 µM. Besides, the MIC with Staphylococcus aureus [6] was over 60 µg/mL; in assay [7], 3.25 µg/mL (≈ 6.4 µM); in [8], 2.83 µg/mL (≈ 5.58 µM). For the same compound, the “growth inhibition (GI)” value with Escherichia coli [9] was “Active”. In the assay with Escherichia coli [10], the “growth inhibition (GI)” value was “inactive”.
Regarding `CCCCCC[C@@H](O)CN1CCC(COc2ccc(C(=O)c3ccc(Cl)cc3)c(Cl)c2)CC1`, the inhibition result in the assay with Staphylococcus aureus [3] is “inactive”. Besides, in assay [4], the inhibition result is “Active”. Further, the IC50 in assay [5] worked out at 9.5 µM. In addition, the MIC was over 60 µg/mL in the assay with Staphylococcus aureus [6], 6.25 µg/mL (≈ 12.7 µM) in assay [7] and 5.2 µg/mL (≈ 10.6 µM) in [8]. In addition, in the assay on Escherichia coli [9], the “growth inhibition (GI)” value was “Active”. Besides, the “growth inhibition (GI)” value with Escherichia coli [10] is “inactive”.
Take `CCCCCCC[C@H](OC(N)=O)c1cccc(CN2CCC(COc3ccc(C(=O)c4ccc(Cl)cc4)c(Cl)c3)CC2)c1`: the inhibition result in the assay with Staphylococcus aureus [3] is “inactive”. In addition, in assay [4], the inhibition result was “Active”. Besides, half-maximal inhibition in assay [5] (IC50) required 20 µM. The MIC in the assay on Staphylococcus aureus [6] is over 60 µg/mL; in assay [7], 12.5 µg/mL (≈ 20 µM); in assay [8], 2.93 µg/mL (≈ 4.68 µM). Also, the “growth inhibition (GI)” value in the assay with Escherichia coli [9] is “Active”. In the assay with Escherichia coli [10], the “growth inhibition (GI)” value was “inactive”.
For the compound `CCCCCC[C@@H](O)CN1CCC(COc2cccc(C(=O)c3ccc(Cl)cc3)c2)CC1`, the inhibition result in the assay with Staphylococcus aureus [3] was “inactive”. The inhibition result in [4] was “Active”. Besides, the IC50 in assay [5] stood at 9 µM. For the same compound, the MIC was over 60 µg/mL against Staphylococcus aureus [6], 6.2 µg/mL (≈ 13.5 µM) in assay [7] and 5.59 µg/mL (≈ 12.2 µM) in assay [8]. For the same compound, the “growth inhibition (GI)” value in the assay on Escherichia coli [9] is “Active”. Also, the “growth inhibition (GI)” value in the assay on Escherichia coli [10] is “inactive”.
As for `CCCCCCC[C@@H](O)c1cccc(CN2CCC(COc3ccc(/C(=N\OC)c4ccc(Cl)cc4)c(Cl)c3)CC2)c1`, the inhibition result in the assay with Staphylococcus aureus [3] was “inactive”. Further, the inhibition result in [4] was “Active”. Also, the IC50 in [5] came out at 15 µM. For the same compound, the MIC in the assay with Staphylococcus aureus [6] was over 60 µg/mL; in assay [7], 12.5 µg/mL (≈ 20.4 µM); in assay [8] it was 5.54 µg/mL (≈ 9.06 µM). Also, the “growth inhibition (GI)” value in the assay with Escherichia coli [9] is “Active”. In the assay with Escherichia coli [10], the “growth inhibition (GI)” value is “inactive”.
`CCCCCCC[C@H](O)c1cccc(CN2CCC(COc3ccc(C(=O)c4ccc(Cl)cc4)c(Cl)c3)CC2)c1`: in the assay with Staphylococcus aureus [3], the inhibition result is “inactive”. The inhibition entry in assay [4] was “Active”. This compound registered an IC50 in assay [5] of 15 µM. In addition, the results for the MIC (with Staphylococcus aureus [6]; in [7]; in assay [8]) were over 60 µg/mL, 12.5 µg/mL (≈ 21.5 µM) and 1.88 µg/mL (≈ 3.23 µM), respectively. In addition, the “growth inhibition (GI)” value in the assay with Escherichia coli [9] is “Active”. Besides, the “growth inhibition (GI)” value in the assay on Escherichia coli [10] is “inactive”.
Turning to `COc1ccc(CCNC(CO)c2cccc(COc3cccc(C(=O)c4ccc(Cl)cc4)c3)c2)cc1` (racemic), the MIC in assay [1] is 8 µg/mL (≈ 15.5 µM); in the assay with Staphylococcus aureus [2], over 50 µg/mL; in the assay on Staphylococcus aureus [6] it was over 60 µg/mL; in assay [7] it was 12.5 µg/mL (≈ 24.2 µM); in assay [8] it was 3 µg/mL (≈ 5.81 µM). In the assay with Staphylococcus aureus [3], the inhibition result is “inactive”. Further, the inhibition result in assay [4] is “Active”. The same compound displayed an IC50 in [5] of 15 µM. Moreover, the “growth inhibition (GI)” value in the assay on Escherichia coli [9] was “Active”. In addition, in the assay on Escherichia coli [10], the “growth inhibition (GI)” value was “inactive”.

Values taken from ChEMBL document CHEMBL2046305, “Discovery of selective menaquinone biosynthesis inhibitors against Mycobacterium tuberculosis” (J Med Chem, 2012).
